Consider six compounds from ChEMBL document CHEMBL3045051 (Med Chem Res, 2011).

The structures appear in SMILES notation. The source made the active and inactive calls. The calls are words filed in the database; no cut-off is given here.

The subject of assay [1] is Vesicular stomatitis virus. Put plainly: Antiviral activity against Vesicular stomatitis virus infected Hela cells assessed as inhibition of virus-induced cytopathicity. The format is functional, organism-based. In general terms: Damage to the host cells serves as the signal in cytopathic effect assays.
The next assay concerns Human alphaherpesvirus 1. The assay is described as follows: Antiviral activity against […] 1 KOS infected in human HEL cells assessed as inhibition of virus-induced cytopathicity. The format is functional, organism-based. In a few lines: (§1)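 Confluent monolayers (feline kidney Crandell, Vero, HEL or HeLa, as named for each virus) were infected with 100 CCID50 of virus and allowed to adsorb for 1 h. Unbound virus was then removed, and cultures were incubated with test compound in serial dilutions (200, 40, 8 … µM). Cytopathicity was scored once untreated infected controls reached complete cytopathic effect.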

Assay [2] relates to Radical scavenging activity. Put plainly: Antioxidant activity assessed as DPPH radical scavenging activity at 5 X 10^-5 M after 20 min. In kind it is functional. The essentials: (§2)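 Test compound was mixed with DPPH (0.05 and 0.1 mM) in ethanol. Absorbance at 517 nm was read after 20 and 60 min and compared with the NDGA standard, with ethanol as control. Each experiment was run at least in triplicate, and the SD of absorbance was <10% of the mean.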

Assay [3] has as its system Coxsackievirus B4. The assay is described as follows: Antiviral activity against Human coxsackievirus B4 infected VERO cells assessed as inhibition of virus-induced cytopathicity. In kind it is functional, organism-based. In a few lines:
as §1

Assay [4] has as its system Respiratory syncytial virus. The assay is described as follows: Antiviral activity against Respiratory syncytial virus infected human HeLa cells assessed as inhibition of virus-induced cytopathicity. The format is functional, organism-based. The essentials: as §1
Assay [5] concerns Vesicular stomatitis virus. The assay is described as follows: Antiviral activity against Vesicular stomatitis virus infected HEL cells assessed as inhibition of virus-induced cytopathicity. The format is functional, organism-based.
In assay [6] the target is T1, Seed linoleate 13S-lipoxygenase-1 (Glycine max) (UniProt P08170).
T1 sequence (whole entry): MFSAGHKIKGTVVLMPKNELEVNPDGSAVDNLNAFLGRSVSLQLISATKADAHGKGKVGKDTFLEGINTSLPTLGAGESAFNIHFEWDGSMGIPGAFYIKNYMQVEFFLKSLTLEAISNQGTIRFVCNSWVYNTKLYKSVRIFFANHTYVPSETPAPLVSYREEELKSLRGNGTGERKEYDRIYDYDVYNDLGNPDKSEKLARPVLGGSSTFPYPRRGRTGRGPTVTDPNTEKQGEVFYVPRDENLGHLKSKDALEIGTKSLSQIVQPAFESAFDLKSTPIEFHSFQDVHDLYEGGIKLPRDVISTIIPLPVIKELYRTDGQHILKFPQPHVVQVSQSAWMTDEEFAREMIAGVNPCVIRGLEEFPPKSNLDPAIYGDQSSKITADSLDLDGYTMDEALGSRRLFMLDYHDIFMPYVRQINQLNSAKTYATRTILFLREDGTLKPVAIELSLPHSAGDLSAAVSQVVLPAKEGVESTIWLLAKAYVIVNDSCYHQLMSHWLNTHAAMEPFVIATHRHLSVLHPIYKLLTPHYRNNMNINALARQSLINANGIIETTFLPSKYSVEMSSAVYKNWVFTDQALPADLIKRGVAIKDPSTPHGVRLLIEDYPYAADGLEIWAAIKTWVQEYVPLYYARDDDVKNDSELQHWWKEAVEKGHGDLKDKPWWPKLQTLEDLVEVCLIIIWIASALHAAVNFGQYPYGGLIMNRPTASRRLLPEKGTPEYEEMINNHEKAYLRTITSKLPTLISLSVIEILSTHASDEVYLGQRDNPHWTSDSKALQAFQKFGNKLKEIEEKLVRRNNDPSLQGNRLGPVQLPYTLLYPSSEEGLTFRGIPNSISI
The assay is described as follows: Inhibition of Glycine max (soybean) lipoxygenase using sodium linoleate as substrate at 1 X 10^-4.

Assay [7] concerns Radical scavenging activity. The assay is described as follows: Antioxidant activity assessed as DPPH radical scavenging activity at 1 X 10^-4 M after 20 min. The format is functional. In a few lines:
as §2
For orientation: The DPPH test is a chemical assay of radical scavenging.

Another assay deals with Punta Toro virus. The assay is described as follows: Antiviral activity against Punta Toro virus infected Hela cells assessed as inhibition of virus-induced cytopathicity. The format is functional, organism-based.
In the next assay the test system is Human alphaherpesvirus 2. Put plainly: Antiviral activity against Human herpesvirus 2 strain G infected human HEL cells assessed as inhibition of virus-induced cytopathicity. The format is functional, organism-based. The essentials:
as §1

For assay [8], the system named is Radical scavenging activity. Put plainly: Antioxidant activity assessed as DPPH radical scavenging activity at 5 X 10^-5 M after 60 min. The format is functional. In a few lines: as §2
Assay [9] is described as follows: Antioxidant activity assessed as inhibition of AAPH-induced lipid peroxidation at 1 X 10^-4 M. The format is functional.
Assay [10] can be described thus: Antioxidant activity assessed as inhibition of AAPH-induced lipid peroxidation at 1 X 10^-5 M. In kind it is functional.
The subject of assay [11] is Mammalian orthoreovirus 1. Put plainly: Antiviral activity against Mammalian orthoreovirus 1 infected VERO cells assessed as inhibition of virus-induced cytopathicity. The format is functional, organism-based. The essentials: as §1
The subject of assay [12] is Coxsackievirus B4. Put plainly: Antiviral activity against Human coxsackievirus B4 infected human HeLa cells assessed as inhibition of virus-induced cytopathicity. The format is functional, organism-based. In a few lines: as §1
Assay [13] deals with Radical scavenging activity. The assay is described as follows: Antioxidant activity assessed as DPPH radical scavenging activity at 1 X 10^-4 M after 60 min. The format is functional. In a few lines: as §2
The test system of a further assay is Vaccinia virus. The assay is described as follows: Antiviral activity against Vaccinia virus infected human HEL cells assessed as inhibition of virus-induced cytopathicity. As to conditions: Orthopoxvirus vaccinia. The format is functional, organism-based.
A further assay has as its system Influenza A virus. The assay is described as follows: Antiviral activity against Unidentified Influenza A virus (H1N2) infected MDCK cells assessed as inhibition of virus-induced cytopathicity. In kind it is functional, organism-based.
In the next assay the test system is Feline coronavirus. The assay is described as follows: Antiviral activity against Feline coronavirus infected feline kidney crandell cells assessed as inhibition of virus-induced cytopathicity. In kind it is functional, organism-based. In a few lines: as §1
The subject of the next assay is Sindbis virus. Put plainly: Antiviral activity against Sindbis virus infected Hela cells assessed as inhibition of virus-induced cytopathicity. The format is functional, organism-based.
The target in assay [14] is T2, Seed linoleate 13S-lipoxygenase-1 (Glycine max, UniProt P08170).
T2 sequence (P08170 whole entry): T1 sequence (whole entry)
The assay is described as follows: Inhibition of Glycine max (soybean) lipoxygenase using sodium linoleate as substrate.

The test system of another assay is Human respirovirus 3. The assay is described as follows: Antiviral activity against Human parainfluenza virus 3 infected Vero cells assessed as inhibition of virus-induced cytopathicity. The format is functional, organism-based. The essentials:
as §1

In the case of `CC(C(=O)n1nnc2ccccc21)c1cccc(C(OC(=O)n2nnc3ccccc32)c2ccccc2)c1` (centres undefined), the outcome (in [1]; in the assay on Human alphaherpesvirus 1; with Coxsackievirus B4 [3]; in assay [4]; in assay [5]; in the assay on Punta Toro virus) was inactive. Further, the outcome (with Human alphaherpesvirus 2; in [11]; in the assay on Coxsackievirus B4 [12]; in the assay on Vaccinia virus; in the assay on Influenza A virus; in the assay on Influenza A virus (H1N1)) was inactive. Moreover, the result with Feline coronavirus, in the assay on Sindbis virus and in the assay with Human respirovirus 3 was inactive. Besides, the inhibition in [2] worked out at 2.9%; in assay [6], 95%; in assay [7], 2.5%; in assay [8] it was 3.7%; in assay [9] it was 98%; in [10], 15%. Also, in assay [13], the inhibition was determined as 5.4%. Besides, in assay [14], the IC50 worked out at 21 µM.
Regarding `CC(C(=O)NCc1ccccc1)c1cccc(C(OC(=O)NCc2ccccc2)c2ccccc2)c1` (centres undefined), the figures for the EC50 (in [1]; with Punta Toro virus; in the assay with Sindbis virus) were 3 µM, 11 µM and 11 µM, respectively. For the same compound, the outcome (with Human alphaherpesvirus 1; in the assay on Coxsackievirus B4 [3]; in [4]; in [5]; with Human alphaherpesvirus 2; in assay [11]) was inactive. The result in the assay on Coxsackievirus B4 [12], in the assay on Vaccinia virus, with Influenza A virus, in the assay on Influenza A virus (H1N1), with Feline coronavirus and in the assay on Human respirovirus 3 was inactive. Besides, the inhibition came to 4.2% in [2]; 83.8% in assay [6]; 5.3% in [8]; 98.4% in [9]; 2.4% in assay [13]. For the same compound, the inhibition result in [7] and in assay [10] was “inactive” each time. Also, 32 µM corresponded to half-maximal inhibition in assay [14] (IC50).
Turning to `CC(C(=O)NC1CCCC1)c1cccc(C(OC(=O)NC2CCCC2)c2ccccc2)c1` (centres undefined), the outcome (in assay [1]; in the assay with Human alphaherpesvirus 1; in the assay with Coxsackievirus B4 [3]; in assay [4]; in assay [5]; in the assay on Punta Toro virus) was inactive. In addition, the outcome (in the assay with Human alphaherpesvirus 2; in [11]; in the assay with Coxsackievirus B4 [12]; with Vaccinia virus; in the assay with Influenza A virus; with Influenza A virus (H1N1)) was inactive. Also, the result in the assay on Feline coronavirus, in the assay with Sindbis virus and in the assay on Human respirovirus 3 was inactive. Besides, the inhibition in [2] came out at 3.2%; in [6], 69.6%; in assay [8] it was 2.8%; in [9], 95.2%; in assay [13], 2.3%. Moreover, the inhibition result in assay [7] and in [10] was “inactive” throughout. This compound also registered an IC50 in [14] of 86 µM.
`CC(C(=O)NOCc1ccccc1)c1cccc(C(OC(=O)NOCc2ccccc2)c2ccccc2)c1` (centres undefined): the outcome (in assay [1]; with Human alphaherpesvirus 1; in the assay on Coxsackievirus B4 [3]; in assay [4]; in [5]; in the assay with Punta Toro virus) was inactive. Also, the outcome (in the assay with Human alphaherpesvirus 2; in [11]; in the assay on Coxsackievirus B4 [12]; in the assay on Vaccinia virus; in the assay with Influenza A virus; with Influenza A virus (H1N1)) was inactive. Moreover, the outcome with Feline coronavirus, in the assay on Sindbis virus and in the assay on Human respirovirus 3 was inactive. Also, the inhibition in assay [2] stood at 3.4%; in assay [6] it was 40.8%; in [8] it was 5.6%; in assay [9] it was 99.3%; in assay [10] it was 49.2%. Further, the inhibition entry in [7] and in [13] was “inactive” throughout.
Regarding `CC(C(=O)O)c1cccc(C(=O)c2ccccc2)c1` (centres undefined) [KETOPROFEN], the result (in [1]; in the assay with Human alphaherpesvirus 1; with Coxsackievirus B4 [3]; in [4]; in assay [5]; in the assay with Punta Toro virus) was inactive. In addition, the outcome (in the assay on Human alphaherpesvirus 2; in [11]; in the assay with Coxsackievirus B4 [12]; in the assay with Vaccinia virus; in the assay with Influenza A virus; in the assay on Influenza A virus (H1N1)) was inactive. The result in the assay with Feline coronavirus, with Sindbis virus and in the assay on Human respirovirus 3 was inactive. In addition, the inhibition in assay [2] worked out at 6.4%; in [7] it was 8.1%; in [8], 3.1%; in assay [13], 7.2%. Further, in assay [14], the IC50 amounted to 130 µM.
Regarding `CC(C(=O)NCC1CCCCC1)c1cccc(C(OC(=O)NCC2CCCCC2)c2ccccc2)c1` (centres undefined), the result (in assay [1]; in the assay on Human alphaherpesvirus 1; with Coxsackievirus B4 [3]; in assay [4]; in [5]; in the assay on Punta Toro virus) was inactive. The outcome (in the assay with Human alphaherpesvirus 2; in assay [11]; in the assay with Coxsackievirus B4 [12]; with Vaccinia virus; in the assay with Influenza A virus; in the assay on Influenza A virus (H1N1)) was inactive. Also, the result in the assay on Feline coronavirus, in the assay with Sindbis virus and with Human respirovirus 3 was inactive. For the same compound, the inhibition in assay [2] is 1.7%; in assay [6], 56.6%; in [7], 1.6%; in assay [8], 3.1%; in [9] it was 99.5%; in assay [10] it was 1.4%. Further, the inhibition in [13] is 5.2%. Besides, in assay [14], half-maximal inhibition (IC50) required 95 µM.

In general, inhibition refers to the share of the control response that was lost under treatment. The term IC50 denotes the concentration that gives 50% inhibition. Broadly, the EC50 is the concentration needed to bring the measured effect to its halfway point.
